Source: ChEMBL document CHEMBL4130487, “A pentanoic acid derivative targeting matrix metalloproteinase-2 (MMP-2) induces apoptosis in a chronic myeloid leukemia cell line” (Eur J Med Chem, 2017)

target: 72 kDa type IV collagenase (Homo sapiens, UniProt P08253); assay: Inhibition of recombinant human MMP2 (Tyr110 to Asp452 residues) using Ac-Pro-Leu-Gly-S-Leu-Leu-Gly-OEt as substrate after 1 hr measured at 1 min time interval for 30 mins by microplate photometric method; details: not given
Procedure, shortened: (§1)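 Commercial MMP kits; compound preincubated with enzyme before chromogenic substrate was added. Reactions at 37 °C for 1 h, with at least six inhibitor concentrations in triplicate. Absorbance at 410 nm read every 1 min for 30 min. NNGH used as reference inhibitor. IC50 taken from semi-logarithmic dose-response plots.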

Chain of 72 kDa type IV collagenase (P08253 whole entry): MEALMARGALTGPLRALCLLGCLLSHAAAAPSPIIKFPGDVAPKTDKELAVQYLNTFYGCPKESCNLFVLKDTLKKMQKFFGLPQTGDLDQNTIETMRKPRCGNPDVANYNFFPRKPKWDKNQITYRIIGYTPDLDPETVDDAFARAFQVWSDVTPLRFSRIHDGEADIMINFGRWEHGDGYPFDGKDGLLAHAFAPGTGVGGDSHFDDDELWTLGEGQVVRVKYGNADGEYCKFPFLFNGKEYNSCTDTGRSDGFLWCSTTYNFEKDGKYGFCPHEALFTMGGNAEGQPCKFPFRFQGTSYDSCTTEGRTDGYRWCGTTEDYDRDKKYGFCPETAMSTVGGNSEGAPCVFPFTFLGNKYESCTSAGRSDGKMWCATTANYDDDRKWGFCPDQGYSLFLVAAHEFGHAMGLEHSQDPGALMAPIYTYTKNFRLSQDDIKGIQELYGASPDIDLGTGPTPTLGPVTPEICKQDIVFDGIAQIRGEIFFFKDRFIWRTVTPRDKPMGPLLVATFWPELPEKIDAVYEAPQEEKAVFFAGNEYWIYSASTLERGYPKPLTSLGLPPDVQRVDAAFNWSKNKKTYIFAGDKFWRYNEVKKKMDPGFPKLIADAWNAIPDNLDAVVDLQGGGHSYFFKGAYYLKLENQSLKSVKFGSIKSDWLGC

First: CC(C)NC(=O)CC[C@H](NS(=O)(=O)c1ccc([N+](=O)[O-])cc1)C(=O)O
Second: CC(C)CNC(=O)CC[C@H](NS(=O)(=O)c1ccc([N+](=O)[O-])cc1)C(=O)O
The IC50 of the first is 4-fold lower: 2.12 µM for the first, 8.52 µM for the second.

In the case of CCNC(=O)CC[C@H](NS(=O)(=O)c1ccc([N+](=O)[O-])cc1)C(=O)O, the IC50 is reported as 5.34 µM.

target: Matrix metalloproteinase-9 (Homo sapiens, UniProt P14780); assay: Inhibition of recombinant human MMP9 (Phe107 to Pro449 residues) expressed in Escherichia coli using Ac-Pro-Leu-Gly-S-Leu-Leu-Gly-OEt as substrate after 1 hr measured at 1 min time interval for 30 mins by microplate photometric method; details: not given; procedure, shortened: as §1
Sequence (P14780 whole entry): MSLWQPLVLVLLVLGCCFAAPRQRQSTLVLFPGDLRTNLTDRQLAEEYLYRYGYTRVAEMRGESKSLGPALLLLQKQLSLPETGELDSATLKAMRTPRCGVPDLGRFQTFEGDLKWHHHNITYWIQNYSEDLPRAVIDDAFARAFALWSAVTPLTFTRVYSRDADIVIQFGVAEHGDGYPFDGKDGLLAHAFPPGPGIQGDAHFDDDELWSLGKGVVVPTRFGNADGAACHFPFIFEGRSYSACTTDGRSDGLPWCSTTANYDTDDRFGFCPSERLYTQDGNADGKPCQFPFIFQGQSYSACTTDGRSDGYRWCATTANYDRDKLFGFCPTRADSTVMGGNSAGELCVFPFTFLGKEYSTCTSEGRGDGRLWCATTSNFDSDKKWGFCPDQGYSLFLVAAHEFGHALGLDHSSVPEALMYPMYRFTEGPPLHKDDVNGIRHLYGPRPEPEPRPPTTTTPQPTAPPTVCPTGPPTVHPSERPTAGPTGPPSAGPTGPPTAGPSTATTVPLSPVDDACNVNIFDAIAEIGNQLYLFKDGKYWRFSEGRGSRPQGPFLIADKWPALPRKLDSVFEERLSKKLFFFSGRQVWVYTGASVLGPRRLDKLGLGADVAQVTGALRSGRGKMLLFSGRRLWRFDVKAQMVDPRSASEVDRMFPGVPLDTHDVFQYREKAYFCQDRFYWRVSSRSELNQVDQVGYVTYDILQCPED

CC(C)NC(=O)CC[C@H](NS(=O)(=O)c1ccc([N+](=O)[O-])cc1)C(=O)O and CC(C)CNC(=O)CC[C@H](NS(=O)(=O)c1ccc([N+](=O)[O-])cc1)C(=O)O are within 1.5-fold of each other in IC50: 5.97 µM for the first, 5.14 µM for the second.

Work on CCNC(=O)CC[C@H](NS(=O)(=O)c1ccc([N+](=O)[O-])cc1)C(=O)O yielded an IC50 of 4.8 µM.

target: MMP-2/MMP-9 (Homo sapiens) (UniProt P08253+P14780); assay: Selectivity ratio of IC50 for recombinant human MMP9 (Phe107 to Pro449 residues) expressed in Escherichia coli to IC50 for recombinant human MMP2 (Tyr110 to Asp452 residues); details: not given

Work on CC(C)NC(=O)CC[C@H](NS(=O)(=O)c1ccc([N+](=O)[O-])cc1)C(=O)O yielded a Ratio IC50 of 2.82.

test system: A549; assay: Cytotoxicity against human A549 cells assessed as reduction in cell viability after 48 hrs by MTT assay; type: functional, cell-based; details: A549, 48 h
Procedure, shortened: (§2)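 A549, MDA-MB-231, K562, U937 and PBMC (PBMC from healthy donors) seeded at 1×10^3 cells/well and left 24 h, then exposed to compounds for 48 h at 37 °C, 5% CO2. Adherent lines were grown in DMEM, the others in RPMI-1640 with 10% heat-inactivated FBS. MTT read-out; viability expressed as % of untreated control. IC50 taken as the concentration giving 50% viability loss.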

CC(C)NC(=O)CC[C@H](NS(=O)(=O)c1ccc([N+](=O)[O-])cc1)C(=O)O and CC(C)CNC(=O)CC[C@H](NS(=O)(=O)c1ccc([N+](=O)[O-])cc1)C(=O)O cannot be ordered by IC50: greater than 500 µM for the first, greater than 500 µM for the second.

For CCNC(=O)CC[C@H](NS(=O)(=O)c1ccc([N+](=O)[O-])cc1)C(=O)O, the IC50 was 221 µM.

test system: MDA-MB-231; assay: Cytotoxicity against human MDA-MB-231 cells assessed as reduction in cell viability after 48 hrs by MTT assay; type: functional, cell-based; details: MDA-MB-231, 48 h; procedure, shortened: as §2

CC(C)NC(=O)CC[C@H](NS(=O)(=O)c1ccc([N+](=O)[O-])cc1)C(=O)O and CC(C)CNC(=O)CC[C@H](NS(=O)(=O)c1ccc([N+](=O)[O-])cc1)C(=O)O cannot be ordered by IC50: greater than 500 µM for the first, greater than 500 µM for the second.

In the case of CCNC(=O)CC[C@H](NS(=O)(=O)c1ccc([N+](=O)[O-])cc1)C(=O)O, the IC50 is reported as greater than 500 µM.

test system: K562; assay: Cytotoxicity against human K562 cells assessed as reduction in cell viability after 48 hrs by MTT assay; type: functional, cell-based; details: K562, 48 h; procedure, shortened: as §2

First: CC(C)NC(=O)CC[C@H](NS(=O)(=O)c1ccc([N+](=O)[O-])cc1)C(=O)O
Second: CC(C)CNC(=O)CC[C@H](NS(=O)(=O)c1ccc([N+](=O)[O-])cc1)C(=O)O
The IC50 of the first is 2.1-fold lower: 19.8 µM for the first, 42.5 µM for the second. The first is the more potent here.

Work on CCNC(=O)CC[C@H](NS(=O)(=O)c1ccc([N+](=O)[O-])cc1)C(=O)O yielded an IC50 greater than 500 µM.

test system: U-937; assay: Cytotoxicity against human U937 cells assessed as reduction in cell viability after 48 hrs by MTT assay; type: functional, cell-based; details: U-937, 48 h; procedure, shortened: as §2

CC(C)NC(=O)CC[C@H](NS(=O)(=O)c1ccc([N+](=O)[O-])cc1)C(=O)O and CC(C)CNC(=O)CC[C@H](NS(=O)(=O)c1ccc([N+](=O)[O-])cc1)C(=O)O are within 1.5-fold of each other in IC50: 95.1 µM for the first, 93.8 µM for the second.

Work on CCNC(=O)CC[C@H](NS(=O)(=O)c1ccc([N+](=O)[O-])cc1)C(=O)O yielded an IC50 of 89.4 µM.

test system: PBMC; assay: Cytotoxicity against human PBMC assessed as reduction in cell viability after 48 hrs by MTT assay; type: cell-based; details: not given; procedure, shortened: as §2

CC(C)NC(=O)CC[C@H](NS(=O)(=O)c1ccc([N+](=O)[O-])cc1)C(=O)O and CC(C)CNC(=O)CC[C@H](NS(=O)(=O)c1ccc([N+](=O)[O-])cc1)C(=O)O cannot be ordered by IC50: greater than 1000 µM for the first, greater than 1000 µM for the second.

CCNC(=O)CC[C@H](NS(=O)(=O)c1ccc([N+](=O)[O-])cc1)C(=O)O was tested, and the IC50 was greater than 1000 µM.

target: T1, Interstitial collagenase (Homo sapiens, UniProt P03956); assay: Inhibition of recombinant human MMP1 (Phe100 to Gln268 residues) using Ac-Pro-Leu-Gly-S-Leu-Leu-Gly-OEt as substrate after 1 hr measured at 1 min time interval for 30 mins by microplate photometric method; details: not given; procedure, shortened: as §1
T1 sequence (P03956 whole entry): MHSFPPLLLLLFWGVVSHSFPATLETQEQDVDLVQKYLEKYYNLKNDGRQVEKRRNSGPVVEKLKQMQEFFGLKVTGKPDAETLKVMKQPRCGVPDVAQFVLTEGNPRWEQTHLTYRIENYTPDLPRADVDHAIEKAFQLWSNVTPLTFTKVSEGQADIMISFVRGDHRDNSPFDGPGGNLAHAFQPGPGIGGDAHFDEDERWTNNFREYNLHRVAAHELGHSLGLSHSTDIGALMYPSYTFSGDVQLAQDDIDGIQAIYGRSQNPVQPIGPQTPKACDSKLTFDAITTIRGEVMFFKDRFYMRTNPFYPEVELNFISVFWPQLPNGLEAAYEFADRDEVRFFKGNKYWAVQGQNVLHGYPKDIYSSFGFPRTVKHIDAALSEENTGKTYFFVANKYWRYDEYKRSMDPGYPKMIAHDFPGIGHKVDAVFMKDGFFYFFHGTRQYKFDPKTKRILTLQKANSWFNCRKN

CC(C)NC(=O)CC[C@H](NS(=O)(=O)c1ccc([N+](=O)[O-])cc1)C(=O)O and CC(C)CNC(=O)CC[C@H](NS(=O)(=O)c1ccc([N+](=O)[O-])cc1)C(=O)O cannot be ordered by IC50: greater than 500 µM for the first, greater than 500 µM for the second.

Work on CCNC(=O)CC[C@H](NS(=O)(=O)c1ccc([N+](=O)[O-])cc1)C(=O)O yielded an IC50 greater than 500 µM.

target: Neutrophil collagenase (Homo sapiens, UniProt P22894); assay: Inhibition of recombinant human MMP8 (Phe99 to Gln269 residues) expressed in Escherichia coli using Ac-Pro-Leu-Gly-S-Leu-Leu-Gly-OEt as substrate after 1 hr measured at 1 min time interval for 30 mins by microplate photometric method; details: not given; procedure, shortened: as §1
Sequence (P22894 whole entry): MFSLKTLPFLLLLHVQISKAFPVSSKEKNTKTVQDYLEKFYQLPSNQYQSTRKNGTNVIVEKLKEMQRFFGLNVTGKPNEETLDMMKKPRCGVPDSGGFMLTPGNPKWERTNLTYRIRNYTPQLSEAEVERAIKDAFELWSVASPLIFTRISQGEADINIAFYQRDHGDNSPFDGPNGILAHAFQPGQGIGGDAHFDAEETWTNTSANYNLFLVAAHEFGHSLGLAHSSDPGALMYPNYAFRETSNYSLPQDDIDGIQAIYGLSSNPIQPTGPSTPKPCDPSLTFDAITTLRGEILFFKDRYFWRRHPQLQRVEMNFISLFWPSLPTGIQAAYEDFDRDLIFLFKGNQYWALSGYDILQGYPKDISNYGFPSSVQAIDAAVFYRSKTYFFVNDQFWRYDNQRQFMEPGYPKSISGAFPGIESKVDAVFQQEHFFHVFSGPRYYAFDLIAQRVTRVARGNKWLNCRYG

Going from CC(C)NC(=O)CC[C@H](NS(=O)(=O)c1ccc([N+](=O)[O-])cc1)C(=O)O to CC(C)CNC(=O)CC[C@H](NS(=O)(=O)c1ccc([N+](=O)[O-])cc1)C(=O)O, the IC50 falls from greater than 500 µM to 483 µM. The second is the more potent here.

CCNC(=O)CC[C@H](NS(=O)(=O)c1ccc([N+](=O)[O-])cc1)C(=O)O gave an IC50 of 298 µM.

target: Macrophage metalloelastase (Homo sapiens, UniProt P39900); assay: Inhibition of recombinant human MMP12 (Phe99 to Leu271 residues) expressed in Escherichia coli using Ac-Pro-Leu-Gly-S-Leu-Leu-Gly-OEt as substrate after 1 hr measured at 1 min time interval for 30 mins by microplate photometric method; details: not given; procedure, shortened: as §1
Sequence (P39900 whole entry): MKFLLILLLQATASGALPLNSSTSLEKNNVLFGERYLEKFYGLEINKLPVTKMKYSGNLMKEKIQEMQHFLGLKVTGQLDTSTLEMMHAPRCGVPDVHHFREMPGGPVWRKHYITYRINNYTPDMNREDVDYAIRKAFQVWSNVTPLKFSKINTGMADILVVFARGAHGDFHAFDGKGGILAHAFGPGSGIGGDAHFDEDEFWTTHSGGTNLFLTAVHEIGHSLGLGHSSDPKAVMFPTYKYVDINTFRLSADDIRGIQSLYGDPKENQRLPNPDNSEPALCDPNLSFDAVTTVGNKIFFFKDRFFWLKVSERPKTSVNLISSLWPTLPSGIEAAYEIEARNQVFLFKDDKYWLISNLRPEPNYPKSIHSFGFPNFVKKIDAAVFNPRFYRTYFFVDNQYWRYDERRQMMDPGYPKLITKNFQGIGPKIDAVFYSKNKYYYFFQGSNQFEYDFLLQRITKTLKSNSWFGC

Going from CC(C)NC(=O)CC[C@H](NS(=O)(=O)c1ccc([N+](=O)[O-])cc1)C(=O)O to CC(C)CNC(=O)CC[C@H](NS(=O)(=O)c1ccc([N+](=O)[O-])cc1)C(=O)O, the IC50 rises from 493 µM to greater than 500 µM.

With CCNC(=O)CC[C@H](NS(=O)(=O)c1ccc([N+](=O)[O-])cc1)C(=O)O the IC50 was 109 µM.

target: Matrix metalloproteinase-14 (Homo sapiens, UniProt P50281); assay: Inhibition of recombinant human MMP14 (Tyr112 to Arg298 residues) expressed in Escherichia coli using Ac-Pro-Leu-Gly-S-Leu-Leu-Gly-OEt as substrate after 1 hr measured at 1 min time interval for 30 mins by microplate photometric method; details: not given; procedure, shortened: as §1

CC(C)NC(=O)CC[C@H](NS(=O)(=O)c1ccc([N+](=O)[O-])cc1)C(=O)O and CC(C)CNC(=O)CC[C@H](NS(=O)(=O)c1ccc([N+](=O)[O-])cc1)C(=O)O are within 1.5-fold of each other in IC50: 301 µM for the first, 309 µM for the second.

Compound CCNC(=O)CC[C@H](NS(=O)(=O)c1ccc([N+](=O)[O-])cc1)C(=O)O has an IC50 of 87.1 µM.
